High-throughput results from PubChem BioAssay.
Sampled rows, rich in hits. Any-hit rate of the full collection: about 1.8%.
NR2E3 ag-1 – activates human NR2E3 receptor | Q9Y5X4 | CHO-S Gal4-NCOR/VP16-NR2E3 two-hybrid, luciferase | inhibition of corepressor binding, % at 3.98 µM | 0.35% of 360,000 active | AID 602229;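 active = inhibition above the mean of all tested compounds plus 3 SD, cut at about 70% in these data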;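 note: 0% = DMSO with NR2E3 transfected cells and 100% = cells lacking NR2E3 construct; higher means lower luciferase signal from less NR2E3 corepressor binding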
Target sequence (Q9Y5X4 whole entry, looked up, the tested form may be a part): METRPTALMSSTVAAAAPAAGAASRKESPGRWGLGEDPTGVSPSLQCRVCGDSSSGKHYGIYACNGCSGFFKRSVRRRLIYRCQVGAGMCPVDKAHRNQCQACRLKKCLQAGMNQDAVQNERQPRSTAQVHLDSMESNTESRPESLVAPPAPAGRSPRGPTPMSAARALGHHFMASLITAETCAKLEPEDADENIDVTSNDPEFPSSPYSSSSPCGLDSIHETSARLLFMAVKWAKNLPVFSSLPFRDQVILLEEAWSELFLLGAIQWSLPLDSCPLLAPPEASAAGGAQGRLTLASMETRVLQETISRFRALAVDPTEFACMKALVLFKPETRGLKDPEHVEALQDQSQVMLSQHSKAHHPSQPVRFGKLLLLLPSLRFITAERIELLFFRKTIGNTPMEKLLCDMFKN
Jurkat NFkB inh – lowers PMA/ionomycin-induced NF-kB signal in Jurkat cells | inhibition, % at 4 µM | PMA/ionomycin-induced NF-kB luciferase reporter, luminescence | 0.53% of 330,000 active; in the data active = inhibition above about 50%
NR2E3 ag-2 – activates human photoreceptor nuclear receptor NR2E3. inhibition of corepressor binding, % at 4.78 µM. GST-NR2E3/biotin-RetCOR TR-FRET, 1536-well. 0.12% of 320,000 active;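 active = percent inhibition above the cutoff of mean plus 3 SD of all tested compounds, set per screening campaign, cut at about 20% in these data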;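 note: 0% = DMSO wells and 100% = biotin wells as full block of FRET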
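Material – GST-tagged NR2E3 plus biotinylated RetCOR corepressor · Quantity – NR2E3 fusion 1.35 nM · Times – 5 h incubation at 4 °C · Medium – pH 7.5 Tris-based buffer · Technique – TR-FRET, Eu(K)-anti-GST donor, streptavidin-D2 acceptor, ex 340, em 617/671 nm · Benchmarks – high control biotin, low control 0.6% DMSO · Format – 1536-well plates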
GalR3 antag – human GalR3 antagonism; HEK293 GalR3-CNG cAMP membrane potential fluorescence; galR3 body fused to GalR1 C-terminus; 0.44% of 360,000 active; inhibition, % at 3 µM;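 active = inhibition above the screen-wide average plus 3 SD, cut at about 13% in these data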;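 note: forskolin and galanin both at EC90 stimulate the cells; cAMP rise reported by CNG channel membrane potential dye signal; 0% = forskolin plus galanin with DMSO and 100% = forskolin alone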
Target sequence (O60755 1-299 limits assumed): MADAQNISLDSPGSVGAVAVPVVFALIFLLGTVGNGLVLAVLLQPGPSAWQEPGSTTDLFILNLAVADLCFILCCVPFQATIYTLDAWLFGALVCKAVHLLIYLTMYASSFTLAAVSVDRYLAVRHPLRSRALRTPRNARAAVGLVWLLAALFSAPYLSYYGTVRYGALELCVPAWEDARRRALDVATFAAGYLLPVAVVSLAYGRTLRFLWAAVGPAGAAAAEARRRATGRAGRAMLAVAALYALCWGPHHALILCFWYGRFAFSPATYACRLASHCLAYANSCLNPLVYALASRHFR
Gli-Sufu antag – Gli-Sufu pathway antagonism; Sufu-KO-LIGHT fibroblasts, Gli luciferase reporter luminescence; inhibition, % at 5 µM; 0.74% of 340,000 active;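 active = inhibition above about 55%, limit read from the data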;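 note: 0% = DMSO-treated cells and 100% = wells with medium but no cells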
697 NFkB inh – lowers PMA/ionomycin-induced NF-kB signal in 697 B cells; 697 B-cell NF-kB luciferase reporter, 16 h; inhibition, % at 4 µM; 0.33% of 330,000 active; AID 435022; in the data active = inhibition above about 35%
Jurkat NFkB conf – inhibitors of the PMA/ionomycin-induced NF-kB reporter in Jurkat cells, retest. shares compounds with Jurkat NFkB inh. Jurkat NF-kB luciferase, 16 h. inhibition, % at 4 µM. 27% of 2,700 active. AID 435020;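 active = inhibition reaching about 45% at 4 µM in either replicate, limit read from the data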;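 note: plate controls were PMA/ionomycin stimulated DMSO wells for no effect and unstimulated DMSO wells for full effect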
697 NFkB conf – inhibitors of the PMA/ionomycin-induced NF-kB reporter in 697 B cells, retest. shares compounds with 697 NFkB inh. 697 B-cell NF-kB luciferase, 16 h. inhibition, % at 4 µM. 35% of 2,000 active; in the data active = inhibition mostly above about 28%, no sharp cut-off; inactive = mostly below about 22%
Gli antag conf – confirmation of Gli-SUFU pathway antagonists; shares compounds with Gli-Sufu antag; Sufu-KO-LIGHT cells, Gli luciferase reporter, luminescence; inhibition, % at 5 µM; 40% of 2,500 active;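 active = mean inhibition at 5 µM reaching about 45%, limit read from the data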;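 note: plate controls were DMSO-treated cells for no effect and wells lacking cells for full effect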
Gli cytotox – cytotoxic in Gli-SUFU antagonist counter-screen; shares compounds with Gli-Sufu antag; Sufu-KO-LIGHT cells cytotoxicity, ATP luminescence; cytotoxicity, % at 5 µM; 32% of 2,500 active; AID 651994;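 active = mean cytotoxicity at 5 µM above about 25%, limit read from the data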;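 note: cells exposed to compound overnight for roughly 16 to 18 hours; plate controls were DMSO wells with cells for no effect and medium without cells for full effect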
Wnt3a cs – counter-screen for Gli-SUFU antagonists: Wnt3a reporter inhibition | AID 651995 | shares compounds with Gli-Sufu antag | Wnt-LIGHT cells, Wnt3a-driven luciferase reporter, luminescence | inhibition, % at 6.25 µM | 20% of 2,500 active;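 active = mean inhibition above about 25%, limit read from the data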
NR2E3 ag confirm – confirmation of human NR2E3 agonists. 51% of 2,300 active. inhibition, % at 3.98 µM. shares compounds with NR2E3 ag-1. CHO-S mammalian two-hybrid NR2E3-NCOR, luciferase luminescence;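 active = average inhibition above a cutoff equal to the mean inhibition of all tested compounds plus one SD, cut at about 70% in these data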;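 note: 0% = DMSO in NR2E3 cells and 100% = DMSO in cells lacking NR2E3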
VP16 counter – reduces GAL4-VP16 reporter signal in NR2E3 counterscreen; shares compounds with NR2E3 ag-1; CHO-S GAL4-VP16 luciferase reporter, luminescence; inhibition, % at 3.98 µM; 29% of 2,300 active;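 active = mean inhibition above a cutoff equal to the average over all tested compounds plus one standard deviation, cut at about 70% in these data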;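 note: luciferase from a UAS reporter driven by GAL4-VP16 transactivation; 0% = DMSO with VP16-transfected cells and 100% = DMSO with cells lacking VP16; higher means less reporter light so more repression of VP16 activity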
The depositor's hits bear a star; / = no result given.

SMILES	NR2E3 ag-1	Jurkat NFkB inh	NR2E3 ag-2	GalR3 antag	Gli-Sufu antag	697 NFkB inh	Jurkat NFkB conf	NR2E3 ag confirm	VP16 counter	others
Cc1ccnc2c1ccc1c(C)ccnc12	78*	76*	2	/	91*	-27	75*	43	10
C=CCn1c(C)cc(C(=O)CN2C(=O)c3ccccc3S2(=O)=O)c1C	56	89*	2	/	89*	66*	49*	76*	34	697 NFkB conf=45*
Cc1ccc(N/C=C/C(=O)c2ccccc2)cc1Br	-119	-158	-2	-10	-85	-282	-72	/	/	697 NFkB conf=-183
C=CCSc1nc2ccccc2n1C(=O)/C=C/c1cc(OC)c(OC)c(OC)c1	57	64*	1	-5	48	-64	40	69	-1
N#Cc1c(NC(=O)c2ccccc2)sc2c1CCCCC2	-98	-179	2	0	7	-280	-138	/	/	697 NFkB conf=-237
O=C(Nc1nc2ccccc2[nH]1)c1ccc(F)cc1	-143	-154	0	-8	-47	-169	-48	/	/
O=C(NCc1ccccc1)[C@H]1CCCN1C(=O)[C@H]1CCCN1C(=O)C1CCCCC1	/	/	/	-7	/	/	/	/	/
CCN1/C(=C/C(C)=C/c2sc3ccccc3[n+]2CC)Sc2ccccc21	92*	93*	-18	-5	90*	49*	78*	100*	95*	697 NFkB conf=7
CNC(=O)OCc1nc(SSC(C)(C)C)n(C)c1COC(=O)NC	55	/	/	-1	42	/	/	28	12
O=c1c2c3c(sc2nc2n1N=C(c1cccs1)CS2)CCCC3	-85	-195	-35	-1	8	-313	-63	/	/	697 NFkB conf=-120
CCn1c2ccccc2c2cc(NC(=O)c3cc(OC)cc(OC)c3)ccc21	51	60*	3	3	59*	3	41	-4	9	Gli antag conf=62*;Gli cytotox=55*;Wnt3a cs=-10
Cc1cc(C(=O)CN2C(=O)c3ccccc3S2(=O)=O)c(C)n1C(C)C	3	55*	3	-1	57*	10	19	/	/	Gli antag conf=49*;Gli cytotox=12;Wnt3a cs=44*
Cc1ccc(N2CCN(S(=O)(=O)c3c(C)nc4scc(C)n4c3=O)CC2)c(C)c1	49	-4	0	-2	11	-17	/	4	4
O=C(CCCc1ccccc1)c1ccc2c(c1)OCCO2	64	42	2	-10	40	-270	/	21	12	697 NFkB conf=-210
COc1ccc(COC(=O)c2cc([N+](=O)[O-])ccc2N2CCOCC2)cc1F	48	93*	-3	-11	41	-68	65*	15	28
O=C(NCCc1ccccc1)c1ccc2c(c1)OCCCO2	87*	87*	1	-3	70*	63*	89*	66	57	697 NFkB conf=66*
CCn1c2ccccc2c2cc(NC(=O)c3cc(OC)c(OC)c(OC)c3)ccc21	22	57*	0	2	71*	-140	51*	/	/	Gli antag conf=60*;Gli cytotox=64*;Wnt3a cs=0
Cc1ccc(C(=O)/C=C/Nc2ccc3c(c2)OCO3)cc1	-84	-205	1	-1	4	-376	-23	/	/	697 NFkB conf=-76
Cc1ccc(OCC(=O)c2cc(C)n(-c3ccccc3)c2C)c([N+](=O)[O-])n1	73*	76*	-2	1	70*	12	11	61	67	Gli antag conf=74*;Gli cytotox=16;Wnt3a cs=87*
COc1ccc2[nH]c(C(=O)Nc3cccc(C)n3)cc2c1	-118	-189	4	1	-102	-281	-96	/	/	697 NFkB conf=-231
CCn1c(C)cc(C(=O)COC(=O)c2ccccc2[N+](=O)[O-])c1C	105*	59*	/	/	87*	41*	94*	89*	87*	697 NFkB conf=47*
Cc1cc(C(=O)COC(=O)c2cccnc2Cl)c(C)n1CC1CCCO1 (configuration not stated)	60	-90	9	-3	41	-145	/	47	10
O=C(Nc1ncc([N+](=O)[O-])s1)c1cccc([N+](=O)[O-])c1	-175	-72	2	-8	-24	-450	/	/	/	697 NFkB conf=-444
O=C(c1cccs1)N(Cc1nc2sc3c(c2c(=O)[nH]1)CCCC3)C1CCCC1	-3	-15	1	1	-1	-324	/	/	/	697 NFkB conf=-300
Cn1nnnc1Sc1ncnc2scc(-c3cccc(F)c3)c12	48	-13	3	-2	28	-51	/	9	30
SMILES	NR2E3 ag-1	Jurkat NFkB inh	NR2E3 ag-2	GalR3 antag	Gli-Sufu antag	697 NFkB inh	Jurkat NFkB conf	NR2E3 ag confirm	VP16 counter	others
Cc1csc(SCC(=O)c2cc(C)n(Cc3cccs3)c2C)n1	61	-51	1	-5	13	-346	/	53	1	697 NFkB conf=-161
CC1CCN(c2c(NCc3ccc(C(=O)N4c5ccccc5CC4C)cc3)c(=O)c2=O)CC1 (configuration not stated)	12	22	2	1	57*	43*	/	/	/	697 NFkB conf=39*;Gli antag conf=57*;Gli cytotox=0;Wnt3a cs=-35
O=C(Nc1ccc(-c2nc3cccnc3s2)cc1)c1ccco1	-129	-186	3	/	-113	-194	-64	/	/
C=C1C(=O)[C@@]23[C@H](O)C[C@@H]4C(C)(C)CC[C@H](O)[C@@]4(C)[C@@H]2CC[C@@H]1[C@H]3O	66	71*	6	-3	80*	-99	37	-13	-92
O=C(N/N=C\c1cccc(Cl)c1)c1n[nH]c2c1CCCC2	-116	-152	-3	-1	-80	-192	-63	/	/
Cc1ccc(-c2nc3ccc([N+](=O)[O-])cc3[nH]2)cc1	-102	-212	3	0	-54	-304	-116	/	/	697 NFkB conf=-433
CN=c1scc(-c2ccccc2F)n1/N=C/c1ccc[nH]1	97*	70*	-1	-4	86*	36*	75*	90*	80*	697 NFkB conf=42*
Cc1ccc(C(=O)CN2C(=O)c3ccccc3S2(=O)=O)cc1	37	81*	1	4	78*	73*	66*	/	/	697 NFkB conf=51*;Gli antag conf=87*;Gli cytotox=26*;Wnt3a cs=95*
